Tn7 DDE FP: inhibitors of Tn7 peptide binding to fibrin DD(E), primary screen, biochemical, fluorescence polarization, human fibrin, Tn7 probe; FP displacement of FITC-Tn7 peptide from fibrin DD(E); 0% = median of compound wells per plate; inhibition, % at 8.3 µM; actives 0.13% (n = 370,000); AID 720508, 2013;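 active means inhibition above the mean of compounds falling within the control limits plus 3 SD of them, cut at about 14% in these data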;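 further: 0% = plate median of compound wells and 100% = 10 µM Aha-Tn7 peptide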
Target sequence (P02675 whole entry, looked up): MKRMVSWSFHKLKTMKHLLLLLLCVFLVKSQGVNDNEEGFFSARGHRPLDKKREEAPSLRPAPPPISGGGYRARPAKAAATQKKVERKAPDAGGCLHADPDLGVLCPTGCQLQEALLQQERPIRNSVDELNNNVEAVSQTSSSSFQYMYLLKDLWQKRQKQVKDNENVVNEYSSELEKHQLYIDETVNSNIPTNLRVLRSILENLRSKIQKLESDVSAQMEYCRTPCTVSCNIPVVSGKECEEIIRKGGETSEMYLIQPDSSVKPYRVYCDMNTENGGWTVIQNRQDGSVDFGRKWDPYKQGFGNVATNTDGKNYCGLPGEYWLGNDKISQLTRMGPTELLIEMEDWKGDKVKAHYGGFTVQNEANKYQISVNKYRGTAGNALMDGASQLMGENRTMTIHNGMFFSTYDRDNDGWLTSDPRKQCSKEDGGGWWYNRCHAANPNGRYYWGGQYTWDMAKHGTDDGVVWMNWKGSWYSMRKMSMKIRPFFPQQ
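Test system: human clot-derived fibrin DD(E) complex / Quantity: 2 µM final DD(E) protein / Incubation: 10 min plus 3 h, room temperature / Measured by: fluorescence polarization / Benchmarks: high control of 10 µM Aha-Tn7 peptide / Replicates: singlicate testing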
GRK2 inh: compounds blocking aptamer binding on GRK2 – biochemical, human GRK2, bead flow cytometry, HTS, primary screen. Beta-adrenergic receptor kinase 1 (Homo sapiens), P25098. FAM-aptamer displacement from GRK2. inhibition of aptamer binding, % at 10 µM. actives 0.59% (n = 330,000). AID 488847, 2010;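 active means inhibition of aptamer binding above 40%, roughly 3 SD of noise, on plates passing a quality check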;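 further: median bead fluorescence of bound FAM aptamer so fluorescent compounds give negative values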
ABCB1 inh: ABCB1 efflux pump inhibitors, primary screen, cell-based, multiplex, flow cytometry, ABCG2 counter-screen; CCRF-Adr cells, JC-1 efflux; ATP-dependent translocase ABCB1 (Homo sapiens), P08183; inhibition, % at 6.6 µM; actives 0.067% (n = 190,000); AID 1326, 2008; in the data active means inhibition above about 40%;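 further: 0% = vehicle and 100% = reference inhibitor; higher value means more JC-1 retained so stronger ABCB1 efflux block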
Ins promoter up: insulin promoter activators in MIN6 cells, imaging, high-content screening, mouse beta cells. MIN6 insulin promoter-GFP reporter; stronger effect = higher value. z-score at 5 µM. actives 0.3% (n = 190,000);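 active means z-score above 3 at 5 µM with at least 500 cells counted in the well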
ABCG2 inh: ABCG2 efflux pump inhibitors, primary screen, multiplex with ABCB1, IgMXP3 cells, flow cytometry; actives 0.1% (n = 190,000); JC-1 efflux; Broad substrate specificity ATP-binding cassette transporter ABCG2 (Homo sapiens), Q9UNQ0; inhibition, % at 6.6 µM;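 active means inhibition above 80%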;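 further: 0% = DMSO and 100% = nicardipine control wells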
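Read-out basis: Efflux inhibition in percent versus controls | Test system: ABCG2 IgMXP3 and barcoded ABCB1 CCRF-Adr cell mix | Quantity: 3 million cells/mL in well | Schedule: 10 min at 25 °C | Control set: Nicardipine as high control, DMSO as low control | Reagent: JC-1 as fluorescent efflux pump substrate | Signal: Flow cytometry of retained JC-1 fluorescence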
Tn6 DDE FP: inhibitors of Tn6 peptide binding to fibrin DD(E), primary screen, biochemical, fluorescence polarization, human fibrin, Tn6 probe; Fibrin DD(E) TRITC-Tn6 fluorescence polarization displacement; inhibition, % at 8.3 µM; actives 0.21% (n = 370,000); AID 720509, 2013;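 active means inhibition above a per-campaign cutoff: mean of compounds within control limits plus 3 SD, cut at about 15% in these data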;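 further: 0% = median of all compound wells on the plate and 100% = blocking peptide control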
ABCB1 single pt: ABCB1 efflux pump inhibitors, confirmation, cell-based, single point, ABCG2 counter-screen; shares compounds with ABCG2 inh; CCRF-Adr cells, JC-1 efflux, flow cytometry; inhibition, % at 6.6 µM; actives 7% (n = 270); AID 1451, 2008;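 active means inhibition of pump activity above 50%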;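 further: 0% = DMSO and 100% = nicardipine full pump inhibition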
ABCG2 confirm: ABCG2 efflux pump inhibitors, confirmation, single point, IgMXP3 cells, ABCB1 counter-screen paired | JC-1 efflux, flow cytometry | AID 1453, 2008 | inhibition, % at 6.6 µM | actives 6% (n = 270) | shares compounds with ABCG2 inh;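 active means inhibition above 50%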;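 further: 0% = DMSO wells and 100% = nicardipine pump inhibitor wells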
IgMXP3 autofluor: compound autofluorescence in ABCG2-expressing IgMXP3 cells, confirmation, artefact control for ABC transporter inhibitor project, cell-based, 488/530 nm, flow cytometry | shares compounds with ABCG2 inh | compound autofluorescence 488/530 nm; stronger effect = higher value | fluorescence at 6.6 µM | actives 30% (n = 270);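 active means fluorescence in ABCG2-expressing cells above the plate's control-well mean plus 3 SD, cut at about 15 in these data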;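 further: median cell fluorescence with compound minus that of DMSO-treated control cells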
CCRF-Adr fluor: compound autofluorescence in ABCB1-expressing CCRF-Adr cells, confirmation, artefact control for ABC transporter inhibitor project, cell-based, 488/530 nm, flow cytometry; shares compounds with ABCG2 inh; compound autofluorescence 488/530 nm; stronger effect = higher value; fluorescence at 6.6 µM; actives 30% (n = 270); AID 1483, 2009;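 active means fluorescence beyond the plate control mean plus 3 SD, with a fluorescence-to-maximum score over 2, cut at about 25 in these data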
* hit, by the source's call. Compounds with a hit are over-represented: about 0.99% of the library has one in this group of screens.

`Cc1ccc(C(=O)NCc2ccncc2)cc1S(=O)(=O)Nc1cccc(C)c1C` gave Tn7 DDE FP 4, GRK2 inh 2 and Tn6 DDE FP 6.
For Cc1cc(NC(=O)c2cc([N+](=O)[O-])cc([N+](=O)[O-])c2)n(-c2ccccc2)n1 the results were Tn7 DDE FP 2, GRK2 inh 0, ABCB1 inh 0, Ins promoter up -0.22, ABCG2 inh 84*, Tn6 DDE FP -5, ABCB1 single pt 2, ABCG2 confirm 32, IgMXP3 autofluor 2.2 and CCRF-Adr fluor -2.2.
For COc1cccc(N2CCN(C(=O)COc3cc(=O)n(C)c4ccccc34)CC2)c1 the results were Tn7 DDE FP -2 and Tn6 DDE FP 4.
Screening COC(=O)[C@@H]1CC[C@H](C)[C@@H](c2ccc(C)cc2)N1C(=O)c1ccc(/C=N/O[C@@H](C)c2cn([C@H](CO)Cc3ccccc3)nn2)cc1 returned ABCB1 inh 42*, Ins promoter up -0.62, ABCG2 inh 44, ABCB1 single pt 34, ABCG2 confirm 5, IgMXP3 autofluor 2.9 and CCRF-Adr fluor 16.
CCOc1cc(CNCCSc2nnnn2C)cc(Br)c1OCc1ccc(F)cc1 was read as Tn7 DDE FP 3, GRK2 inh 0, ABCB1 inh 10, Ins promoter up -0.55, ABCG2 inh 105*, Tn6 DDE FP -1, ABCB1 single pt 1, ABCG2 confirm 11, IgMXP3 autofluor -1.8 and CCRF-Adr fluor 34*.
For COC(=O)C1=CO[C@@H](OC2OC(CO)C(O)C(O)C2O)[C@@H]2[C@@H](C)[C@@H](O)C[C@H]12 (some centres undefined) the results were Tn7 DDE FP 2, GRK2 inh 0 and Tn6 DDE FP 2.
For CCCC[C@H]1C2CC(OC(=O)Nc3ccc4c(c3)OCO4)C(C2)[C@H]2CCCCN21 (some centres undefined) the results were Tn7 DDE FP 0 and Tn6 DDE FP -4.
For Cc1nc2cc(-c3cccc(F)c3)nn2c(N2CCN(C(=O)c3ccco3)CC2)c1C the results were Tn7 DDE FP -1, GRK2 inh 0, ABCB1 inh 63*, ABCG2 inh 91*, Tn6 DDE FP 0, ABCB1 single pt 52*, ABCG2 confirm 50*, IgMXP3 autofluor -2.3 and CCRF-Adr fluor -4.8.
For Cc1ccccc1Cn1cc(S(=O)(=O)CC(=O)Nc2nccs2)c2ccccc21 the results were Tn7 DDE FP 1, GRK2 inh 0, ABCB1 inh 9, Ins promoter up -0.94, ABCG2 inh 83*, Tn6 DDE FP -5, ABCB1 single pt 7, ABCG2 confirm 14, IgMXP3 autofluor -1.1 and CCRF-Adr fluor -2.1.
`O=C1CCCC(O)=C1N=Nc1ccc(C(=O)O)cc1` gave Tn7 DDE FP -2, GRK2 inh 25, Ins promoter up -0.12 and Tn6 DDE FP -7.
CN(C)C=Nc1ccc2nn(-c3ccccc3)nc2c1 was read as Tn7 DDE FP -1, GRK2 inh 0, ABCB1 inh 0, Ins promoter up 3.1*, ABCG2 inh 0 and Tn6 DDE FP 4.
Screening COC(=O)C1CN(Cc2ccc(Cl)cc2)CCS(=O)(=O)N1Cc1cn(Cc2ccc(Cl)cc2)nn1 (centres undefined) returned Tn7 DDE FP -6 and Tn6 DDE FP 0.
For C[C@@H]1CCCCO[C@H](CN(C)S(=O)(=O)c2cn(C)cn2)[C@@H](C)CN([C@H](C)CO)C(=O)c2cc(NC(=O)CCCN(C)C)ccc2O1 the results were Tn7 DDE FP 0 and Tn6 DDE FP 6.
`COc1cc(C(=O)Nc2ccc(S(=O)(=O)NC(C)C)cc2)cc(OC)c1OC` gave Tn7 DDE FP 4, GRK2 inh 6, ABCB1 inh 2, ABCG2 inh 82*, Tn6 DDE FP 0, ABCB1 single pt 13, ABCG2 confirm 27, IgMXP3 autofluor 5.8 and CCRF-Adr fluor 6.6.
`Cn1c(=O)c2[nH]c(SCC(=O)NCCc3ccc(F)cc3)nc2n(C)c1=O` gave Tn7 DDE FP -1 and Tn6 DDE FP 3.
`COc1ccc(-c2csc(/C(C#N)=C\c3ccc(O)c([N+](=O)[O-])c3)n2)cc1OC` gave Tn7 DDE FP 3, GRK2 inh 1, Ins promoter up 0.04 and Tn6 DDE FP 7.
For Cc1cc([N+](=O)[O-])ccc1NC(=O)Nc1ccccc1F the results were Tn7 DDE FP -4, GRK2 inh 0, ABCB1 inh 2, Ins promoter up -1, ABCG2 inh 106*, Tn6 DDE FP -1, ABCB1 single pt 1, ABCG2 confirm 40, IgMXP3 autofluor -0.99 and CCRF-Adr fluor 4.
For CN(C)CCCN1C(=O)c2cccc3c(Br)ccc(c23)C1=O the results were Tn7 DDE FP -3, GRK2 inh 0, ABCB1 inh 1, Ins promoter up 1.3, ABCG2 inh 7 and Tn6 DDE FP -7.
Screening Cc1c(C(=O)NCc2ccco2)cccc1[N+](=O)[O-] returned Tn7 DDE FP -3, GRK2 inh 0, ABCB1 inh 0, Ins promoter up 0.16, ABCG2 inh 0 and Tn6 DDE FP -8.

Source: PubChem BioAssay
